This is an account of results in publication PMC10240386 (Cell chemical biology, 2023).

One assay deals with i-20S/PA28α. Kind of assay: Degradation of the modified β-casein by i-20S. It is filed as biochemical, human. Particulars: β-casein pre-incubated with 100 μM compound, hemin and ascorbate; for degradation of β-casein by i-20S/PA28α, non-dialyzed control: not dialyzed; for degradation of β-casein by i-20S/PA28α, dialyzed set: then dialyzed.
For another assay, the system named is Pf20Sβ6^A117D. As to the kind of experiment: Blocking of MV151 labeling in parasite lysate. It is filed as binding, Plasmodium falciparum. Particulars: 1 h preincubation of Dd2β6^A117D lysate. The method in brief:
(§1)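 Dd2 wild-type or mutant parasite pellets lysed on ice for 1 h in 50 mM Tris-HCl, 5 mM MgCl2, 1 mM DTT, pH 7.4, then centrifuged; protein quantified by BCA. 5–10 µg of lysate protein preincubated with test compound for 1 h at 37°C. MV151 added at 2 µM final for a further 1 h at 37°C, protected from light. Run on 12% Bis-Tris SDS-PAGE and scanned at Cy3/TAMRA (λex 532, λem 560 nm).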

A further assay relates to Dd2β5^A49S. Kind of assay: Parasite growth inhibition assay, erythrocytic stage. It is filed as cell-based, Plasmodium falciparum. Particulars: for fold more resistant / reduced potency, Dd2β5^A49S versus parental Dd2: EC50 ratio; for EC50: Plasmodium falciparum, 72 h, read-out: EC50 Dd2β5^A49S.
Another assay concerns Pf Dd2^WT. The description is as above. It is filed as cell-based, Plasmodium falciparum. The conditions noted are these: for EC50: Plasmodium falciparum, DD2, Erythrocyte, 72 h, read-out: EC50 Pf Dd2^WT; for inhibition of Pf growth: strain not stated in text (Figure 5A).
The subject of a further assay is Dd2β6^A117D. Described as above. In kind it is cell-based, Plasmodium falciparum. Particulars: for fold more resistant / reduced potency, Dd2β6^A117D versus parental Dd2: EC50 ratio; for EC50: Plasmodium falciparum, 72 h, read-out: EC50 Dd2β6^A117D.
The test system of another assay is HepG2 cells. Kind of assay: HepG2 cell viability assay. It is filed as cell-based. Particulars: Homo sapiens, HepG2, 72 h, read-out: HepG2.
For a further assay, the target named is human i-20S β5i (Homo sapiens, UniProt P20618+P28062). As to the kind of experiment: Proteasome IC50 determination, human i-20S β5i. In kind it is biochemical. The method in brief:
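Human i-20S (0.4 nM) assayed in 20 mM HEPES, 0.5 mM EDTA, 0.1 mg/mL BSA, pH 7.5, with 0.02% SDS and 15 µM Ac-ANW-AMC. Pf20S (1 nM) assayed in 50 mM Tris, 5 mM MgCl2, 1 mM DTT, pH 7.4, with 12 nM PA28α, 0.5 µM WLW-VS and 25 µM suc-LLVY-AMC. Test compound given as a 3-fold series, 100–0.0017 µM final. AMC read at 360/460 nm for 1–2 h; velocities fitted to a dose-response equation. Run in duplicate or triplicate.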

The test system of another assay is Pf20Sβ5^A49S. As to the kind of experiment: Blocking of MV151 labeling in parasite lysate. In kind it is binding, Plasmodium falciparum. Particulars: 1 h preincubation of Dd2β5^A49S lysate. The method in brief:
as §1

Assay [1] concerns Pf strains Cam3.I^rev and Cam3.I^R539T. Kind of assay: Extended RSA / parasite regrowth assay. In kind it is cell-based, Plasmodium falciparum. The conditions noted are these: 6 h pulse as in RSA, parasitemia on day 7, ART-sensitive and ART-resistant lines. The method in brief: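 Cultures repeatedly sorbitol-synchronized, then Percoll-sorbitol enriched for late stages, allowed 3 h reinvasion and sorbitol-treated again to give 0–3 h rings. Rings plated at 0.5% parasitemia and exposed to test compound (700 or 800 nM) for 6 h, then washed. Transferred into 3 mL culture for seven days; parasitemia scored by microscopy on day 7.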

A further assay deals with human c-20S β5c (Homo sapiens, UniProt P20618+P28074). As to the kind of experiment: Proteasome IC50 determination, human c-20S β5c. It is filed as biochemical. In short, it runs like this: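 Human c-20S (0.2 nM) assayed in 20 mM HEPES, 0.5 mM EDTA, 0.1 mg/mL BSA, pH 7.5, with 0.02% SDS and 25 µM suc-LLVY-AMC. Pf20S (1 nM) assayed in 50 mM Tris, 5 mM MgCl2, 1 mM DTT, pH 7.4, with 12 nM PA28α, 0.5 µM WLW-VS and 25 µM suc-LLVY-AMC. Test compound given as a 3-fold series, 100–0.0017 µM final. AMC read at 360/460 nm for 1–2 h; linear velocities fitted to a dose-response equation. Run in duplicate or triplicate.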

In another assay the target is Pf20S β5 (Plasmodium falciparum, UniProt A0A5K1K7U1+Q8IJT1). Kind of assay: biochemical. In kind it is biochemical. Particulars: for activity against Pf20S: Pf20S β5.
For assay [2], the system named is Pf20S β5 in lysate of Dd2^WT. As to the kind of experiment: Blocking of MV151 labeling in parasite lysate. It is filed as binding, Plasmodium falciparum. The conditions noted are these: 1 h preincubation of Dd2^WT lysate. In short, it runs like this: as §1
For assay [3], the system named is P. berghei G2025^R551T (K13^R551T). Kind of assay: Modified Peters' 4-day suppressive test for recrudescence, ART-resistant strain. In kind it is in vivo, Swiss Webster mice. Particulars: ART 50 mg/kg, ATZ4 100 mg/kg i.p. day 0 to day 2.
Assay [4] deals with Pf Dd2 proteins and peptides. In kind it is cell-based, Plasmodium falciparum. The conditions noted are these: 700 nM for 6 h, Cy3-alkyne click, in-gel fluorescence.
Assay [5] deals with DHA-resistant clones DR1, DR2, DR4 derived from Dd2. As to the kind of experiment: Standard 72-h in vitro assay on DHA-resistant clones. It is filed as cell-based, Plasmodium falciparum. The conditions noted are these: standard 72-h assay.
A further assay deals with P. berghei ANKA lux. Kind of assay: In vivo efficacy in mice infected with P. berghei ANKA lux. Also noted: species or system Swiss Webster mice. The conditions noted are these: 20 mg/kg i.p. once daily day 3 to day 6, luminescence on day 7; positive control.

Each structure is given as a SMILES string. A value given as a limit tells only on which side of the number the result lay.

Consider `CC(C)(C)NC(=O)C[C@H](NC(=O)CCCNC(=O)OC(C)(C)C)C(=O)NCCNC(=O)c1cc(-c2ccccc2F)ccc1F` [PI01, tert-butyl (S)-(4-((4-(tert-butylamino)-1-((2-(2′,4-difluoro-[1,1′-biphenyl]-3-carboxamido)ethyl)amino)-1,4-dioxobutan-2-yl)amino)-4-oxobutyl)carbamate], for which the “degradation of β-casein by i-20S/PA28α, non-dialyzed control” value in the assay with i-20S/PA28α was “inhibited the degradation of β-casein”. For the same molecule, the “degradation of β-casein by i-20S/PA28α, dialyzed set” value in the assay with i-20S/PA28α is recorded as “unimpeded degradation of β-casein”. The “blocking of MV151 labeling of β5” value was “prevented PI01 and ATZ4 from inhibiting” in the assay with Pf20Sβ6^A117D; “prevented PI01 and ATZ4 from inhibiting” in the assay with Pf20Sβ5^A49S; “dose dependently blocked labeling of β5” in assay [2]. Further, in the assay on Dd2β5^A49S, the “fold more resistant / reduced potency, Dd2β5^A49S versus parental Dd2” value is greater than 370 fold. Also, the EC50 in the assay on Dd2β5^A49S was greater than 2770 nM; with Pf Dd2^WT, 7.4 ± 0.2 nM; in the assay on Dd2β6^A117D it was 121 ± 20 nM; in the assay on HepG2 cells, greater than 100000 nM. Further, the “fold more resistant / reduced potency, Dd2β6^A117D versus parental Dd2” value with Dd2β6^A117D worked out at 16 fold. Further, the IC50 – broadly, the point on the concentration scale where inhibition reaches its midpoint – was 200 ± 46 nM against human i-20S β5i, 2000 nM against human c-20S β5c and 6 ± 0.8 nM against Pf20S β5. Moreover, on human i-20S β5i (ratio of IC50 values), the “fold less active on hu i-20S than on Pf20S” value was ~ 30 fold. For the same molecule, the “parasite regrowth after pulse” value in assay [1] was “re-established normal growth”. Also, the “fold less active on hu c-20S than on Pf20S” value at human c-20S β5c (ratio of IC50 values) was roughly 300 fold.

`C[C@H]1[C@@H](CC(=O)NCC(=O)N[C@@H](CC(=O)NC(C)(C)C)C(=O)NCCNC(=O)c2cc(-c3ccccc3F)ccc2F)O[C@@H]2O[C@@]3(C)CC[C@H]4[C@H](C)CC[C@@H]1[C@@]24OO3` [ATZ2, (S)-N4-(tert-butyl)-N1-(2-(2′,4-difluoro-[1,1′-biphenyl]-3-carboxamido)ethyl)-2-(2-(2-((3R,5aS,6R,8aS,9R,10R,12R,12aR)-3,6,9-trimethyldecahydro-12H-3,12-epoxy[1,2]dioxepino[4,3-i]isochromen-10-yl)acetamido)acetamido)succinamide]: in the assay with i-20S/PA28α, the “degradation of β-casein by i-20S/PA28α, non-dialyzed control” value is on record as “inhibited the degradation of β-casein”. In the assay on Dd2β5^A49S, the “fold improvement over PI01 against Dd2β5^A49S” value was greater than 100 fold; the “fold more resistant / reduced potency, Dd2β5^A49S versus parental Dd2” value is no more than 3.6 fold; the EC50 is 10.9 ± 2.6 nM. Also, in the assay on Pf Dd2^WT (EC50 ratio), the “times more potent than ART1 against Dd2” value came to 10 times. Moreover, the EC50 with Pf Dd2^WT is 3 ± 0.6 nM. Moreover, in the assay with Dd2β6^A117D, the “fold improvement over PI01 against Dd2β6^A117D” value is given as no less than 5 fold; the “fold more resistant / reduced potency, Dd2β6^A117D versus parental Dd2” value is no more than 2.9 fold; the EC50 came to 4.4 ± 1.1 nM. The same molecule registered an IC50 against human i-20S β5i of 73 ± 19 nM. This molecule also had an IC50 against human c-20S β5c of 210 ± 40 nM. Besides, on Pf20S β5, half-maximal inhibition (IC50) was put at 2.9 ± 0.6 nM and the “activity against Pf20S” value is recorded as “potency comparable with that of PI01”.

For the molecule `C[C@@H]1CC[C@H]2[C@@H](C)C(=O)O[C@@H]3O[C@@]4(C)CC[C@@H]1[C@]32OO4` [ART, artemisinin, reference compound], in assay [3], the “mice with positive blood smear on day 6” value was 20%, the “mice with positive blood smear on day 8” value was found to be 40% and the “mice with positive blood smear on day 10” value was determined as 100%. Moreover, the “labeling of parasite proteins and peptides” value in assay [4] was “minimal labeling of proteins and peptides”.

For `C[C@H]1[C@@H](O)O[C@@H]2O[C@@]3(C)CC[C@H]4[C@H](C)CC[C@@H]1[C@@]24OO3` [DHA, dihydroartemisinin, reference compound], the “parasite regrowth after pulse” value in assay [1] is listed as “re-established normal growth”. Also, the “susceptibility of DHA-resistant clones compared with WT Dd2” value in [5] is listed as “highly resistant”.

On to `C[C@H]1[C@@H](CC(=O)N[C@@H](CCCN=[N+]=[N-])C(=O)N[C@@H](CC(=O)NC(C)(C)C)C(=O)NCCNC(=O)c2cc(-c3ccccc3F)ccc2F)O[C@@H]2O[C@@]3(C)CC[C@H]4[C@H](C)CC[C@@H]1[C@@]24OO3` [ATZ-P1, (S)-2-((S)-5-azido-2-(2-((3R,5aS,6R,8aS,9R,10R,12R,12aR)-3,6,9-trimethyldecahydro-12H-3,12-epoxy[1,2]dioxepino[4,3-i]isochromen-10-yl)acetamido)pentanamido)-N^4-(tert-butyl)-N^1-(2-(2′,4-difluoro-[1,1′-biphenyl]-3-carboxamido)ethyl)succinimide], for which the “inhibition of Pf growth” value in the assay with Pf Dd2^WT is reported as “highly potent inhibitors”. At Pf20S β5, the “activity against Pf20S” value is “highly potent inhibitors”. In assay [4], the “labeling of parasite proteins and peptides” value is “substantial labeling of proteins and peptides”.

With `C[C@H]1[C@@H](CC(N)=O)O[C@@H]2O[C@@]3(C)CC[C@H]4[C@H](C)CC[C@@H]1[C@@]24OO3` [ART1, 2-((3R,5aS,6R,8aS,9R,10R,12R,12aR)-3,6,9-trimethyldecahydro-12H-3,12-epoxy[1,2]dioxepino[4,3-i]isochromen-10-yl)acetamide], in the assay with i-20S/PA28α, the “degradation of β-casein by i-20S/PA28α, dialyzed set” value is “unimpeded degradation of β-casein”. For the same molecule, the EC50 in the assay with Dd2β5^A49S is 30.2 ± 2.6 nM; in the assay on Pf Dd2^WT, 43.7 ± 12.7 nM; in the assay on Dd2β6^A117D it was 27.9 ± 11 nM; in the assay with HepG2 cells, greater than 100000 nM. The concentration for half-maximal inhibition (IC50) is greater than 100000 nM against human i-20S β5i, greater than 100000 nM against human c-20S β5c and 9200 nM at Pf20S β5. Besides, the “activity against human proteasomes” value at human i-20S β5i (hu i-20S) and on human c-20S β5c (hu c-20S) was “inactive” in each case. For the same molecule, in assay [1], the “parasite regrowth after pulse” value is reported as “re-established normal growth”. Besides, the “susceptibility of DHA-resistant clones compared with WT Dd2” value in assay [5] is given as “modestly resistant”.

For the molecule `CCN(CC)CCCC(C)Nc1ccnc2cc(Cl)ccc12` (stereo not shown) [chloroquine, reference compound], the “parasite load” value in the assay with P. berghei ANKA lux is “below the limit of detection”.

For `C[C@H]1[C@@H](CC(=O)N[C@@H](CCCN=[N+]=[N-])C(=O)N[C@@H](CC(=O)NC(C)(C)C)C(=O)NCCNC(=O)c2cc(-c3ccccc3F)ccc2F)O[C@@H]2O[C@@]3(C)CC[C@H]4[C@H](C)CC[C@@H]1[C@@]24O3` [deoxy-ATZ-P1, (S)-2-((S)-5-azido-2-(2-((2R,3R,3aS,3a^1R,6R,6aS,9S,10aR)-3,6,9-trimethyldecahydro-10aH-3a^1,9-epoxyoxepino[4,3,2-ij]isochromen-2-yl)acetamido)pentanamido)-N^4-(tert-butyl)-N^1-(2-(2′,4-difluoro-[1,1′-biphenyl]-3-carboxamido)ethyl)succinamide], the “inhibition of Pf growth” value in the assay on Pf Dd2^WT is on record as “highly potent inhibitors”. Moreover, the “activity against Pf20S” value at Pf20S β5 is reported as “highly potent inhibitors”. Further, the “labeling of parasite proteins and peptides” value in [4] is “minimal labeling of proteins and peptides”.
